We go through 3 molecules from ChEMBL document CHEMBL1152541, “Staurosporine tethered peptide ligands that target cAMP-dependent protein kinase (PKA): optimization and selectivity profiling” (Bioorg Med Chem, 2009).

*1 amine or outer side, *2 acyl side, *3 side chain or, on linkers, in order; H or OH if unused. Where a SMILES comes first, the peptide text is derived from it. Bridges are numbered along the chain shown (N, C = ends). [ ]: non-standard residue; d: D form. The star is where a group is joined. Staurosporine = CO[C@@H]1[C@H](N(C)*)C[C@H]2O[C@]1(C)n1c3ccccc3c3c4c(c5c6ccccc6n2c5c31)C(=O)NC4; Suc = O=C(CCC(=O)[*:2])[*:1]; Dap = NC[C@H](N)C(=O)O; βAla = NCCC(=O)O

Assay [1] has as its target Phosphatidylinositol 4,5-bisphosphate 3-kinase catalytic subunit gamma isoform (Homo sapiens) (UniProt P48736). The assay can be described thus: Ratio of staurosporine to compound binding affinity to PI3Kgamma in presence of DTT.
The target in assay [2] is T1, Protein kinase C epsilon type (Homo sapiens) (UniProt Q02156).
T1 sequence (whole entry): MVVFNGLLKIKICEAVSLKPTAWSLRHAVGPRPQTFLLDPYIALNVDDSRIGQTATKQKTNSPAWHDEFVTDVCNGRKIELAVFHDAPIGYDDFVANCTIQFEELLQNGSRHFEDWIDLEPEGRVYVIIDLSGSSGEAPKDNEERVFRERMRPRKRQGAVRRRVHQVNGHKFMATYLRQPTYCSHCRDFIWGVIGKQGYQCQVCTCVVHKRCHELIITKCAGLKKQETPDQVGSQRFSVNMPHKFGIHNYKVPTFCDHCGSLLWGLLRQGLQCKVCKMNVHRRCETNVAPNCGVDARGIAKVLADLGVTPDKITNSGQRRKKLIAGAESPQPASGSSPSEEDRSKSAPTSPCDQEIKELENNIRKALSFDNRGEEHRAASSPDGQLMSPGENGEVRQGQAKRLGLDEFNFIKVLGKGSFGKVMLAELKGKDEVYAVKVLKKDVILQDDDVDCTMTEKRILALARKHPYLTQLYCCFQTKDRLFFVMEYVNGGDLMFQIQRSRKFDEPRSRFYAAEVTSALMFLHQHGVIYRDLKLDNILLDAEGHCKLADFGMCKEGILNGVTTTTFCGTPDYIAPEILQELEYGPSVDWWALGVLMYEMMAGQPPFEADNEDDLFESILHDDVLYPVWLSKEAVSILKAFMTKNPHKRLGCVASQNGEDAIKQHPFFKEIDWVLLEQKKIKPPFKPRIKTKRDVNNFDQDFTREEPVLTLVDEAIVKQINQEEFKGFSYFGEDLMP
The assay can be described thus: Binding affinity to human PRKCepsilon at 500 nM by cell-based competition binding assay relative to control in presence of DTT.

In assay [3] the target is Fibroblast growth factor receptor 3 (Homo sapiens) (UniProt P22607). Description: Binding affinity to human FGFR3 at 500 nM by cell-based competition binding assay relative to control in presence of DTT. Summed up: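 Commercial (Ambit) competitive kinase-binding panel of 90 kinases measured the binding profile. Run under reducing conditions of 7.5 mM DTT. Binding is expressed relative to control.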

The nature of assay [4]: Ratio of compound IC50 to bivalent ligand 1 IC50 for PKA.
Assay [5] addresses Cyclin-dependent kinase 16 (Homo sapiens) (UniProt Q00536). Description: Binding affinity to human PCTK1 at 200 nM by cell-based competition binding assay relative to control in presence of DTT.
In assay [6] the target is Cyclin-dependent kinase 7 (Homo sapiens) (UniProt P50613). Description: Binding affinity to human CDK7 at 200 nM by cell-based competition binding assay relative to control in presence of DTT. The gist of the method: (§1)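 Kinase binding profiling ran on a commercial (Ambit) competitive binding screen against a panel of 90 kinases. The screen used reducing conditions with 7.5 mM DTT. To withstand the DTT, the bivalent ligand was tested as its amide isostere, with the disulfide replaced. A staurosporine derivative carrying a 3 β-alanine linker was run as the reference compound.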

For assay [7], the target named is Dual specificity mitogen-activated protein kinase kinase 2 (Homo sapiens) (UniProt P36507). The assay can be described thus: Binding affinity to human MEK2 at 200 nM by cell-based competition binding assay relative to control in presence of DTT.
The test system of assay [8] is Tyrosine-protein kinase ABL1 (Homo sapiens), P00519 [E255K]. The assay can be described thus: Binding affinity to human ABL1 E255K mutant at 200 nM by cell-based competition binding assay relative to control in presence of DTT. The gist of the method:
as §1

For assay [9], the target named is Serine/threonine-protein kinase 32C (Homo sapiens) (UniProt Q86UX6). The assay can be described thus: Binding affinity to human YANK3 at 200 nM by cell-based competition binding assay relative to control in presence of DTT.
In assay [10] the target is T2, NUAK family SNF1-like kinase 2 (Homo sapiens) (UniProt Q9H093).
T2 sequence (whole entry): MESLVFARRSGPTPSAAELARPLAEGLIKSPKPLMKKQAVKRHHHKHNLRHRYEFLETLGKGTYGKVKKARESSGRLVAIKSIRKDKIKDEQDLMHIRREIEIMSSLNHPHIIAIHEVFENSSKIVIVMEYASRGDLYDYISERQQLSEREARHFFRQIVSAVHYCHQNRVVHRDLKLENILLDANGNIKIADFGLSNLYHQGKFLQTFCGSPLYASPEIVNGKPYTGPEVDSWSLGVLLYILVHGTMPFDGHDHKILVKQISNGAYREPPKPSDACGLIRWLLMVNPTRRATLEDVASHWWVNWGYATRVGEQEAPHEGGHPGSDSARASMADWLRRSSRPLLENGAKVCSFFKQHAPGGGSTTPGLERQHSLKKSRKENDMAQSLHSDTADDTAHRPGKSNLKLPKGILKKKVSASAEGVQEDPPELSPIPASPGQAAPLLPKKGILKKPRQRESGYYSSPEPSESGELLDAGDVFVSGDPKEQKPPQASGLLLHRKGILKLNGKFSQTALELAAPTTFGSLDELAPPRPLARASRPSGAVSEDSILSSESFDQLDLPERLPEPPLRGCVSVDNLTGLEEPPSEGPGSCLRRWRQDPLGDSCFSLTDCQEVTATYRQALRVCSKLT
The assay can be described thus: Binding affinity to human SNARK at 50 nM by cell-based competition binding assay relative to control in presence of DTT.

Assay [11] deals with Cyclin-dependent kinase 3 (Homo sapiens) (UniProt Q00526). The assay can be described thus: Binding affinity to human CDK3 at 50 nM by cell-based competition binding assay relative to control in presence of DTT. Summed up:
as §1

Assay [12] has as its target Serine/threonine-protein kinase PLK3 (Homo sapiens) (UniProt Q9H4B4). Description: Binding affinity to human PLK3 at 50 nM by cell-based competition binding assay relative to control in presence of DTT.

Chain of Cyclin-dependent kinase 3 (Homo sapiens) (Q00526 whole entry, looked up): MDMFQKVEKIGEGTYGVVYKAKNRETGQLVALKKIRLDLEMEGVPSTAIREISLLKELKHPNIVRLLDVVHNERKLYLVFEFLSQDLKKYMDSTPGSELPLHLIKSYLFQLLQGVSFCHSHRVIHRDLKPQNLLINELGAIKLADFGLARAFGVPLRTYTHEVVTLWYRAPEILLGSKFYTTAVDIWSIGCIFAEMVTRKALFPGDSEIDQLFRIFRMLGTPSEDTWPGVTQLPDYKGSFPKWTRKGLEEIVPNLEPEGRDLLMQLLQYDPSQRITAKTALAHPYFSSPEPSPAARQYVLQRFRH
Chain of Serine/threonine-protein kinase 32C (Homo sapiens) (Q86UX6 whole entry): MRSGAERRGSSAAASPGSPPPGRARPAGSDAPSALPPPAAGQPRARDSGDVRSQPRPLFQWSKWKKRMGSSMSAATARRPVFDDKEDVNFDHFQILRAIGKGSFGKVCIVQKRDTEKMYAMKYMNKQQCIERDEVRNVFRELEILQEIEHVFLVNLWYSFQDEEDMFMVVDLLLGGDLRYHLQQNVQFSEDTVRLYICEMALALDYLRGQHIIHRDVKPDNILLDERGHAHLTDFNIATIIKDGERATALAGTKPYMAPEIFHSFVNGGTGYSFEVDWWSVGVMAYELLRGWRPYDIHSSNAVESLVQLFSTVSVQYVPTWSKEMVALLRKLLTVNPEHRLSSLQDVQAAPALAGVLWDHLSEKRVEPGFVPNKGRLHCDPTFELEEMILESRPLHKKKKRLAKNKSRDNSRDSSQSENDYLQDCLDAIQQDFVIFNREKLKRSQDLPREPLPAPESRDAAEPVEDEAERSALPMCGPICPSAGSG
Chain of Dual specificity mitogen-activated protein kinase kinase 2 (Homo sapiens) (P36507 whole entry): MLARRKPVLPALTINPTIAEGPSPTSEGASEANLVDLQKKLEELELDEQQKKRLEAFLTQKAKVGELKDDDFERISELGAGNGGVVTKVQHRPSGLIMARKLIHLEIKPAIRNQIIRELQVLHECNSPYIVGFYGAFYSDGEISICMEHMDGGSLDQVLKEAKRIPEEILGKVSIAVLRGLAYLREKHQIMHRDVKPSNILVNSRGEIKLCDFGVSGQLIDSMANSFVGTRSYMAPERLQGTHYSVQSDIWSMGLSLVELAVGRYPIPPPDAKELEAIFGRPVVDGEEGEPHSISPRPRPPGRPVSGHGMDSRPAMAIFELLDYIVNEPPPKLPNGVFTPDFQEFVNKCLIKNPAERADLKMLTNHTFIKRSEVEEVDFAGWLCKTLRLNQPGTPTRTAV
Chain of Phosphatidylinositol 4,5-bisphosphate 3-kinase catalytic subunit gamma isoform (Homo sapiens) (P48736 whole entry, looked up, canonical isoform): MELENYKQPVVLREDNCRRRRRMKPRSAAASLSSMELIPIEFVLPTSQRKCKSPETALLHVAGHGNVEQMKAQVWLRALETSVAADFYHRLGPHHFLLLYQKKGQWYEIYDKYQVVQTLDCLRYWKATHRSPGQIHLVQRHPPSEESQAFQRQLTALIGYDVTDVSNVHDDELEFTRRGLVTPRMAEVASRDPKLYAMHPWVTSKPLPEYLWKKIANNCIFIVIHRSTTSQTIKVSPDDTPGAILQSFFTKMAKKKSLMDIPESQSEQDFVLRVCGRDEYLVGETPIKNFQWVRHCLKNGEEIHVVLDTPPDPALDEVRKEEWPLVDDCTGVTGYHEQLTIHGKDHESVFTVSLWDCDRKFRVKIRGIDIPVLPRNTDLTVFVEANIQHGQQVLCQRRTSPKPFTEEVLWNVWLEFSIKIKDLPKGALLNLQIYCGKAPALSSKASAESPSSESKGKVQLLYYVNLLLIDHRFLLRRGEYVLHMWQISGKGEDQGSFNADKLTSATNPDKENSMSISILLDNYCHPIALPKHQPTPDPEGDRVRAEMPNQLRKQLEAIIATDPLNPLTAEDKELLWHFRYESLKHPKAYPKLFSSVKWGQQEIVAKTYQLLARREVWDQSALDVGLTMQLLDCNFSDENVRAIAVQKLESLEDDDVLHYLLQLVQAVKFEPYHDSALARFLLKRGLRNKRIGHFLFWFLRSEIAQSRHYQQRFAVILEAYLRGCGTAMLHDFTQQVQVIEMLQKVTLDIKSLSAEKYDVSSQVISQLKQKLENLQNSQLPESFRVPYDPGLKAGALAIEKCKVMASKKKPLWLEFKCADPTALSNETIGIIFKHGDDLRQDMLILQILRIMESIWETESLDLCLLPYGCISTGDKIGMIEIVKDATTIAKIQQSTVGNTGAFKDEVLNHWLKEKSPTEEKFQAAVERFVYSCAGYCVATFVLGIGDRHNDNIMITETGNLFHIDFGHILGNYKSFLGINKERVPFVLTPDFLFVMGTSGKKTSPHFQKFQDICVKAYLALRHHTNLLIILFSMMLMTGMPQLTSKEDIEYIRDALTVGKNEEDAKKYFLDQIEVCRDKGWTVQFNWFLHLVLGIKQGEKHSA
Chain of Cyclin-dependent kinase 16 (Homo sapiens) (Q00536 whole entry): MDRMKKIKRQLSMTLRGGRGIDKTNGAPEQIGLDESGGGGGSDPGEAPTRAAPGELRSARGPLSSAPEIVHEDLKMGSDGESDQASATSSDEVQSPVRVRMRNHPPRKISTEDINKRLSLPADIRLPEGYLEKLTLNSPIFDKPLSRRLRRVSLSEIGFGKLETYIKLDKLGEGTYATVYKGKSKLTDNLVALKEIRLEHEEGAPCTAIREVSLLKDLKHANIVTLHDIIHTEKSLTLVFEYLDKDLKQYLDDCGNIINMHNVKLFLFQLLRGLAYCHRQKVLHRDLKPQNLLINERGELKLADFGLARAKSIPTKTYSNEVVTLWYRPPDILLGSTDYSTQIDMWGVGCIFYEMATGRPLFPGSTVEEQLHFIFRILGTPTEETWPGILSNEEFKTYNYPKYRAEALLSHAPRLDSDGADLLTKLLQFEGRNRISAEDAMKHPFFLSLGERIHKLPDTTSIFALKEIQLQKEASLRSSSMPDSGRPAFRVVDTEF
Chain of Tyrosine-protein kinase ABL1 (Homo sapiens), P00519 [E255K] (P00519 whole entry E255K): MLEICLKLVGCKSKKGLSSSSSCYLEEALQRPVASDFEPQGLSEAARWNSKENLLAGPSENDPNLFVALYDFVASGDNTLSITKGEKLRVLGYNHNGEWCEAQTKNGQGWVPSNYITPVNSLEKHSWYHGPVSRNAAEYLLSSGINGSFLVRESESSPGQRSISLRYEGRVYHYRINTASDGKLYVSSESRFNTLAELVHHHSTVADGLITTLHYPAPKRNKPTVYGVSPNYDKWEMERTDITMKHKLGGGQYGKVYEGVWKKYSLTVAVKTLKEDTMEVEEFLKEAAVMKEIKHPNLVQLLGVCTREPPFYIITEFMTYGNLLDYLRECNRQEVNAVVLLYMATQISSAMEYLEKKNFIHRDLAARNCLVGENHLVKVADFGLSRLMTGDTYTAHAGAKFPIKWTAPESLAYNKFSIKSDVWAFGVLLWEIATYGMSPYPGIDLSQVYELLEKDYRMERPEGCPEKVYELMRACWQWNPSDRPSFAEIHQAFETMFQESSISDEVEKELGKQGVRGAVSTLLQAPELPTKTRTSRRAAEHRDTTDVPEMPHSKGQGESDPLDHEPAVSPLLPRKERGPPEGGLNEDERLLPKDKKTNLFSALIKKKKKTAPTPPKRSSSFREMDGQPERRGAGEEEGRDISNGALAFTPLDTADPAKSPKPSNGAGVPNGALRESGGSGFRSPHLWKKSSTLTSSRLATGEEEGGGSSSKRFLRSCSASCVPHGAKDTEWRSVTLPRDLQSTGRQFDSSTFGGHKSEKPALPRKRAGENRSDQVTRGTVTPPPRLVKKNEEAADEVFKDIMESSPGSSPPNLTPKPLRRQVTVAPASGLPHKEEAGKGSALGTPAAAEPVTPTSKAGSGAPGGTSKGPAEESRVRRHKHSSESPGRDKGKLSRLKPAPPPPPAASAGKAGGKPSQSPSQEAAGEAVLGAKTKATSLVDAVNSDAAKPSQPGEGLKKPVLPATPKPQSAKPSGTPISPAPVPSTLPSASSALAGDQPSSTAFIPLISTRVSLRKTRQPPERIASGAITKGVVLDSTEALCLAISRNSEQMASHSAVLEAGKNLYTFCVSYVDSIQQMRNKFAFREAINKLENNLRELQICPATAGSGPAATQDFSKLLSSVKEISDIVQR
Chain of Cyclin-dependent kinase 7 (Homo sapiens) (P50613 whole entry): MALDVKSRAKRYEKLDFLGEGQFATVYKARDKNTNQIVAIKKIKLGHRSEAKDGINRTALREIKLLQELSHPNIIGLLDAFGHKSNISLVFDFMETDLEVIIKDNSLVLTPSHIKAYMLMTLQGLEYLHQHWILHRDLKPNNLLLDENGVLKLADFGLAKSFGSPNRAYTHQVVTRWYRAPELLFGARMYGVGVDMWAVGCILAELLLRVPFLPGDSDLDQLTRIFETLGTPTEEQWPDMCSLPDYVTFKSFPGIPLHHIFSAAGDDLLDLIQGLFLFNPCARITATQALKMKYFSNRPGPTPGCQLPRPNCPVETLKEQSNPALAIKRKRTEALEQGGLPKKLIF
Chain of Serine/threonine-protein kinase PLK3 (Homo sapiens) (Q9H4B4 whole entry, looked up): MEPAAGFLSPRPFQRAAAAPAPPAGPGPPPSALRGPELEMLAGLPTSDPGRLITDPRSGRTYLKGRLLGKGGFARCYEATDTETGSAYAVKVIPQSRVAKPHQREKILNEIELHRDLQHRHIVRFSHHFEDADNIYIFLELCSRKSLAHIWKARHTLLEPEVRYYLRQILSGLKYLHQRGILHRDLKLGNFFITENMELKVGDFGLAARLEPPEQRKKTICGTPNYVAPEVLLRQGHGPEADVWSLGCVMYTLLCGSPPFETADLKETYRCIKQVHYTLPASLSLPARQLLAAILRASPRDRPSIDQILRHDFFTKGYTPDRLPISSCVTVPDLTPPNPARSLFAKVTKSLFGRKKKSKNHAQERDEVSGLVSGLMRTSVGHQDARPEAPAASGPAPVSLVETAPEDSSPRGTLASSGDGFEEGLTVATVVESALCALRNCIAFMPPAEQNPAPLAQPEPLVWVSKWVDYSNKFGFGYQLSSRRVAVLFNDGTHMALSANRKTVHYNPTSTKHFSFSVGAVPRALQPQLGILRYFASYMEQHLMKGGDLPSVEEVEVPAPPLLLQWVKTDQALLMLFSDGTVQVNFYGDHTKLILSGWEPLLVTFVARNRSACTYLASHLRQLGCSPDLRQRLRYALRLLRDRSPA

Take `CO[C@@H]1[C@H](N(C)C(=O)CCC(=O)NCCC(=O)NCCC(=O)NCCC(N)=O)C[C@H]2O[C@]1(C)n1c3ccccc3c3c4c(c5c6ccccc6n2c5c31)C(=O)NC4`: the Selectivity ratio in assay [1] turned out to be 6. Also, the Activity in assay [2] was found to be 0.6%; in assay [3] it was 43%. For the same molecule, in assay [4], the Ratio IC50 is more than 60.
With `CO[C@@H]1[C@H](N(C)C(=O)CCC(=O)NCCC(=O)NCCC(=O)NCCC(=O)NCCC(=O)NCCC(=O)NCCC(=O)NCCC(=O)N[C@H]2CSSC[C@@H](C(=O)NCC(N)=O)NC(=O)CNC(=O)[C@H](Cc3ccccc3)NC(=O)[C@H](C(C)C)NC(=O)[C@H](CCCNC(=N)N)NC(=O)[C@H](Cc3ccccc3)NC(=O)[C@H](C(C)C)NC2=O)C[C@H]2O[C@]1(C)n1c3ccccc3c3c4c(c5c6ccccc6n2c5c31)C(=O)NC4` ({Staurosporine-Suc-βAla-βAla-βAla-βAla-βAla-βAla-βAla}-CVFRVFGCG-NH2; disulfide 1-8), the Activity worked out at 94% in assay [5]; 74% in [6]; 100% in assay [7]; 100% in [8]; 100% in assay [9].
`CO[C@@H]1[C@H](N(C)C(=O)CCC(=O)NCCC(=O)NCCC(=O)NCCC(=O)NCCC(=O)NCCC(=O)NCCC(=O)NCCC(=O)N[C@H]2CNC(=O)C[C@@H](C(N)=O)NC(=O)CNC(=O)[C@H](Cc3ccccc3)NC(=O)[C@H](C(C)C)NC(=O)[C@H](CCCNC(=N)N)NC(=O)[C@H](Cc3ccccc3)NC(=O)[C@H](C(C)C)NC2=O)C[C@H]2O[C@]1(C)n1c3ccccc3c3c4c(c5c6ccccc6n2c5c31)C(=O)NC4` ({Staurosporine-Suc-βAla-βAla-βAla-βAla-βAla-βAla-βAla}-[Dap]VFRVFGD-NH2; lactam 1-8): the Activity in [10] was found to be 1.8%; in assay [11], 100%; in assay [12], 98%.
